Measured values from ChEMBL document CHEMBL3525900, “Pharmacokinetics, distribution, and metabolism of [14C]sunitinib in rats, monkeys, and humans” (Drug Metab Dispos, 2012).

How the values were obtained:
Kidney = assay: Drug concentration in male Lister Hooded pigmented rat kidney assessed as radioactivity per gram of tissue at 20 mg/kg administered as single dose via gastric gavage measured after 72 hrs by autoradiographic analysis; type: ADME, organism-based; parameters: dose 20 mg/kg, dosed compound name [14C]Sunitinib; conditions: in vivo, po
Cynomolgus monkey [1] = assay: AUC (0 to infinity) as total radioactivity in female cynomolgus monkey plasma at 6 mg/kg, po administered as single dose by LC/MS/MS analysis; type: ADME, organism-based, Macaca fascicularis; parameters: time infinity, dose 6 mg/kg, dosed compound name [14C]Sunitinib, route oral; conditions: in vivo
Outline: (§1)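 Cynomolgus monkeys of both sexes received one oral gavage of [14C]sunitinib L-malate at 6 mg/kg (37 µCi/kg). Femoral-vein blood was taken into heparin from 0.5 to 336 h. Plasma was kept cold and protected from light, then stored at -80 °C. Total radioactivity was by scintillation counting and sunitinib by methanol-extraction LC-MS-MS. Cmax was from raw data, t½ from the log-linear terminal slope, AUC(0-∞) by linear trapezoidal rule.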

Brain = assay: Drug concentration in female albino rat brain assessed as radioactivity per gram of tissue at 20 mg/kg administered as single dose via gastric gavage measured after 6 hrs by autoradiographic analysis; type: ADME, organism-based; parameters: dose 20 mg/kg, dosed compound name [14C]Sunitinib; conditions: in vivo, po
Outline: (§2)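 Sprague Dawley (albino) rats, ca 7-8 weeks old, received a single gastric-gavage dose of [14C]sunitinib L-malate at 20 mg/kg (15 mg freebase/kg, 100 µCi/kg). One animal per sex killed by CO2 at 3, 6, 24, 72 and 168 h, then frozen in CO2/hexane. 30 µm sagittal sections were cut and freeze-dried. Radioactivity per gram quantified by whole-body autoradiography using regression against standards. LOQ 0.04–0.06 µg freebase equiv/g.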

[2] = Drug concentration in female albino rat bone marrow assessed as radioactivity per gram of tissue at 20 mg/kg administered as single dose via gastric gavage measured after 24 hrs by autoradiographic analysis; type: ADME, organism-based; parameters: dose 20 mg/kg, dosed compound name [14C]Sunitinib; conditions: in vivo, po; outline: as §2
[3] = Drug concentration in male albino rat bone marrow assessed as radioactivity per gram of tissue at 20 mg/kg administered as single dose via gastric gavage measured after 3 hrs by autoradiographic analysis; type: ADME, organism-based; parameters: dose 20 mg/kg, dosed compound name [14C]Sunitinib; conditions: in vivo, po
[4] = Drug concentration in male Lister Hooded pigmented rat brown fat assessed as radioactivity per gram of tissue at 20 mg/kg administered as single dose via gastric gavage measured after 168 hrs by autoradiographic analysis; type: ADME, organism-based, Brown adipose tissue; parameters: dose 20 mg/kg, dosed compound name [14C]Sunitinib; conditions: in vivo, po
[5] = Drug recovery in urine of female cynomolgus monkey at 6 mg/kg, po administered as single dose during 0 to 336 hrs by liquid scintillation counting; type: ADME, organism-based, Macaca fascicularis; parameters: dose 6 mg/kg, dosed compound name [14C]Sunitinib, route oral; conditions: in vivo
Zone of skin [6] = assay: Drug concentration in male Lister Hooded pigmented rat abdomen skin assessed as radioactivity per gram of tissue at 20 mg/kg administered as single dose via gastric gavage measured after 72 hrs by autoradiographic analysis; type: ADME, organism-based; parameters: dose 20 mg/kg, dosed compound name [14C]Sunitinib; conditions: in vivo, po
Lung = assay: Drug concentration in female Lister Hooded pigmented rat lung assessed as radioactivity per gram of tissue at 20 mg/kg administered as single dose via gastric gavage measured after 24 hrs by autoradiographic analysis; type: ADME, organism-based; parameters: dose 20 mg/kg, dosed compound name [14C]Sunitinib; conditions: in vivo, po
Outline: (§3)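 Lister Hooded (pigmented) rats, ca 7-8 weeks old, acclimated 7 days, given [14C]sunitinib L-malate by gastric gavage at 20 mg/kg (15 mg freebase/kg, 100 µCi/kg). One male and one female killed by CO2 at 24, 72, 168 and 336 h. Carcasses frozen in solid CO2/hexane and embedded in frozen cellulose. 30 µm sagittal cryosections were freeze-dried. Tissue radioactivity measured by quantitative whole-body autoradiography against calibration standards, with background subtracted.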

[7] = Drug concentration in female albino rat pituitary gland assessed as radioactivity per gram of tissue at 20 mg/kg administered as single dose via gastric gavage measured after 6 hrs by autoradiographic analysis; type: ADME, organism-based; parameters: dose 20 mg/kg, dosed compound name [14C]Sunitinib; conditions: in vivo, po
Outline: (§4)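 Sprague Dawley albino rats, ca 7-8 weeks old, dosed once by gastric gavage with [14C]sunitinib L-malate (15 mg freebase/kg, 100 µCi/kg). One male and one female killed by CO2 at 3, 6, 24, 72 and 168 h. Carcasses frozen in solid CO2/hexane, embedded and cut into 30 µm sagittal sections, then freeze-dried. Radioactivity quantified by whole-body autoradiography against standards by regression, background subtracted.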

[8] = Drug concentration in female albino rat thyroid gland assessed as radioactivity per gram of tissue at 20 mg/kg administered as single dose via gastric gavage measured after 6 hrs by autoradiographic analysis; type: ADME, organism-based; parameters: dose 20 mg/kg, dosed compound name [14C]Sunitinib; conditions: in vivo, po
Adrenal [9] = assay: Drug concentration in female albino rat adrenal assessed as radioactivity per gram of tissue at 20 mg/kg administered as single dose via gastric gavage measured after 168 hrs by autoradiographic analysis; type: ADME, organism-based; parameters: dose 20 mg/kg, dosed compound name [14C]Sunitinib; conditions: in vivo, po; outline: as §2
[10] = Drug concentration in male albino rat testis assessed as radioactivity per gram of tissue at 20 mg/kg administered as single dose via gastric gavage measured after 72 hrs by autoradiographic analysis; type: ADME, organism-based; parameters: dose 20 mg/kg, dosed compound name [14C]Sunitinib; conditions: in vivo, po
[11] = Drug concentration in male albino rat uveal tract assessed as radioactivity per gram of tissue at 20 mg/kg administered as single dose via gastric gavage measured after 3 hrs by autoradiographic analysis; type: ADME, organism-based; parameters: dose 20 mg/kg, dosed compound name [14C]Sunitinib; conditions: in vivo, po
Stomach = assay: Drug concentration in female Lister Hooded pigmented rat stomach assessed as radioactivity per gram of tissue at 20 mg/kg administered as single dose via gastric gavage measured after 24 hrs by autoradiographic analysis; type: ADME, organism-based; parameters: dose 20 mg/kg, dosed compound name [14C]Sunitinib; conditions: in vivo, po; outline: as §3
Small intestine = assay: Drug concentration in male Lister Hooded pigmented rat small intestine assessed as radioactivity per gram of tissue at 20 mg/kg administered as single dose via gastric gavage measured after 72 hrs by autoradiographic analysis; type: ADME, organism-based; parameters: dose 20 mg/kg, dosed compound name [14C]Sunitinib; conditions: in vivo, po
Spleen [12] = assay: Drug concentration in female albino rat spleen assessed as radioactivity per gram of tissue at 20 mg/kg administered as single dose via gastric gavage measured after 24 hrs by autoradiographic analysis; type: ADME, organism-based; parameters: dose 20 mg/kg, dosed compound name [14C]Sunitinib; conditions: in vivo, po
Spleen [13] = assay: Drug concentration in female albino rat spleen assessed as radioactivity per gram of tissue at 20 mg/kg administered as single dose via gastric gavage measured after 72 hrs by autoradiographic analysis; type: ADME, organism-based; parameters: dose 20 mg/kg, dosed compound name [14C]Sunitinib; conditions: in vivo, po
Adrenal [14] = assay: Drug concentration in female albino rat adrenal assessed as radioactivity per gram of tissue at 20 mg/kg administered as single dose via gastric gavage measured after 6 hrs by autoradiographic analysis; type: ADME, organism-based; parameters: dose 20 mg/kg, dosed compound name [14C]Sunitinib; conditions: in vivo, po; outline: as §2
Zone of skin [15] = assay: Drug concentration in male albino rat abdomen skin assessed as radioactivity per gram of tissue at 20 mg/kg administered as single dose via gastric gavage measured after 24 hrs by autoradiographic analysis; type: ADME, organism-based; parameters: dose 20 mg/kg, dosed compound name [14C]Sunitinib; conditions: in vivo, po
Cynomolgus monkey [16] = assay: AUC (0 to infinity) as total radioactivity in male cynomolgus monkey plasma at 6 mg/kg, po administered as single dose by LC/MS/MS analysis; type: ADME, organism-based, Macaca fascicularis; parameters: time infinity, dose 6 mg/kg, dosed compound name [14C]Sunitinib, route oral; conditions: in vivo; outline: as §1
[17] = Drug concentration in male albino rat thyroid gland assessed as radioactivity per gram of tissue at 20 mg/kg administered as single dose via gastric gavage measured after 3 hrs by autoradiographic analysis; type: ADME, organism-based; parameters: dose 20 mg/kg, dosed compound name [14C]Sunitinib; conditions: in vivo, po
Spleen [18] = assay: Drug concentration in male albino rat spleen assessed as radioactivity per gram of tissue at 20 mg/kg administered as single dose via gastric gavage measured after 6 hrs by autoradiographic analysis; type: ADME, organism-based; parameters: dose 20 mg/kg, dosed compound name [14C]Sunitinib; conditions: in vivo, po
Rattus norvegicus = assay: Cmax as total radioactivity in female Sprague-Dawley rat plasma at 15 mg/kg, po administered as single dose by LC/MS/MS analysis; type: ADME, organism-based; parameters: dose 15 mg/kg, dosed compound name [14C]Sunitinib, route oral; conditions: in vivo
Outline: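 Single dose of [14C]sunitinib L-malate as free base, 50 µCi/kg. IV dose was 5 mg/kg by tail vein in 5 females. Oral dose was 15 mg/kg by gavage in 3 females and 3 males. Total radioactivity was by scintillation counting. […] Cmax was read from raw data, t½ by log-linear regression, AUC by linear trapezoidal rule.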

Harderian gland = assay: Drug concentration in female albino rat harderian gland assessed as radioactivity per gram of tissue at 20 mg/kg administered as single dose via gastric gavage measured after 6 hrs by autoradiographic analysis; type: ADME, organism-based; parameters: dose 20 mg/kg, dosed compound name [14C]Sunitinib; conditions: in vivo, po; outline: as §4
Liver = assay: Drug concentration in male albino rat liver assessed as radioactivity per gram of tissue at 20 mg/kg administered as single dose via gastric gavage measured after 3 hrs by autoradiographic analysis; type: ADME, organism-based; parameters: dose 20 mg/kg, dosed compound name [14C]Sunitinib; conditions: in vivo, po

- Radiolabel recovery (Kidney): 0.26 ugequiv
- AUC (Cynomolgus monkey [1]): 5692 ng.Eq.hr/ml
- Radiolabel recovery (Brain): 0.43 ugequiv
- Radiolabel recovery [2]: 1.21 ugequiv
- Radiolabel recovery [3]: 7.55 ugequiv
- Radiolabel recovery [4]: 0.06 ugequiv
- Radiolabel recovery [5]: 6.1%
- Radiolabel recovery (Zone of skin [6]): 0.64 ugequiv
- Radiolabel recovery (Lung): 2.79 ugequiv
- Radiolabel recovery [7]: 20.88 ugequiv
- Radiolabel recovery [8]: 11.23 ugequiv
- Radiolabel recovery (Adrenal [9]): 0.33 ugequiv
- Radiolabel recovery [10]: 0.39 ugequiv
- Radiolabel recovery [11]: 2.63 ugequiv
- Radiolabel recovery (Stomach): 0.64 ugequiv
- Radiolabel recovery (Small intestine): 0.07 ugequiv
- Radiolabel recovery (Spleen [12]): 4.42 ugequiv
- Radiolabel recovery (Spleen [13]): 0.27 ugequiv
- Radiolabel recovery (Adrenal [14]): 26.74 ugequiv
- Radiolabel recovery (Zone of skin [15]): 3.39 ugequiv
- AUC (Cynomolgus monkey [16]): 9095 ng.Eq.hr/ml
- Radiolabel recovery [17]: 18.4 ugequiv
- Radiolabel recovery (Spleen [18]): 16.24 ugequiv
- Cmax (Rattus norvegicus): 2926 ngequiv/ml
- Radiolabel recovery (Harderian gland): 14.12 ugequiv
- Radiolabel recovery (Liver): 15.71 ugequiv
SMILES: CCN(CC)CCNC(=O)c1c(C)[nH]c(/[14CH]=C2\C(=O)Nc3ccc(F)cc32)c1C.O=C(O)C[C@H](O)C(=O)O
